Assay results published in ChEMBL document CHEMBL1153445, “Alkenyl substituted bicyclic nucleoside analogues retain nanomolar potency against Varicella Zoster Virus” (Bioorg Med Chem, 2009).

What was measured:
[1] = Cytotoxicity against human HEL cells; format: cell-based; conditions: for MCC: read-out: MIC
Human alphaherpesvirus 3 [2] = test: Antiviral activity against Varicella Zoster virus Oka infected in HEL cells assessed as reduction in viral plaque formation after 5 days; format: functional, organism-based; conditions: Human alphaherpesvirus 3, Oka, 120 h
Method in brief: (§1)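 Confluent HEL cell monolayers infected with 20 PFU VZV per well; after 1–2 h adsorption, residual virus removed and cells incubated in MEM with 2% inactivated FCS, 1% L-glutamine, 0.3% sodium bicarbonate plus graded compound concentrations.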

[3] = Inhibition of Varicella Zoster virus thymidine kinase-mediated [3H]thymidine phosphorylation; set-up: species or system Human alphaherpesvirus 3
Human alphaherpesvirus 3 [4] = test: Antiviral activity against Varicella Zoster virus YS infected in HEL cells assessed as reduction in viral plaque formation after 5 days; format: functional, organism-based; conditions: Human alphaherpesvirus 3, YS, 120 h; method in brief: as §1

EC50 (Human alphaherpesvirus 3 [2]) [µM] | IC50 [3] [µM] | EC50 (Human alphaherpesvirus 3 [4]) [µM] | Structure (SMILES) | MCC [1] [µM] | CC50 [1] [µM]
 |  |  | CCCCc1ccc(-c2cc3cn([C@H]4C[C@H](O)[C@@H](CO)O4)c(=O)nc3o2)cc1 | ≥ 50 | 
 |  |  | CCCc1ccc(-c2cc3cn([C@H]4C[C@H](O)[C@@H](CO)O4)c(=O)nc3o2)cc1 | ≥ 50 | 
8.4 | 119 |  | CCC/C=C/c1ccccc1-c1cc2cn([C@H]3C[C@H](O)[C@@H](CO)O3)c(=O)nc2o1 | 80 | 41
0.0003 | 2.3 | 0.0008 | CCC/C=C/c1ccc(-c2cc3cn([C@H]4C[C@H](O)[C@@H](CO)O4)c(=O)nc3o2)cc1 | > 5 | > 200
0.0006 | 2.4 | 0.007 | CC/C=C/c1ccc(-c2cc3cn([C@H]4C[C@H](O)[C@@H](CO)O4)c(=O)nc3o2)cc1 | ≥ 5 | > 200
0.004 | 1.9 | 0.004 | C/C=C/c1ccc(-c2cc3cn([C@H]4C[C@H](O)[C@@H](CO)O4)c(=O)nc3o2)cc1 | ≥ 50 | > 200
33 | 3.8 |  | CC/C=C/c1ccccc1-c1cc2cn([C@H]3C[C@H](O)[C@@H](CO)O3)c(=O)nc2o1 | 400 | 102
13 | 2.6 | 58 | C/C=C/c1cccc(-c2cc3cn([C@H]4C[C@H](O)[C@@H](CO)O4)c(=O)nc3o2)c1 | > 200 | > 200
1.1 | 397 | 1.3 | CCC/C=C/c1cccc(-c2cc3cn([C@H]4C[C@H](O)[C@@H](CO)O4)c(=O)nc3o2)c1 | ≥ 200 | > 200
1.9 | 23 | 2.3 | CC/C=C/c1cccc(-c2cc3cn([C@H]4C[C@H](O)[C@@H](CO)O4)c(=O)nc3o2)c1 | ≥ 20 | 68
12 | 0.31 |  | C/C=C/c1ccccc1-c1cc2cn([C@H]3C[C@H](O)[C@@H](CO)O3)c(=O)nc2o1 | 400 | 103
 |  |  | CCCCCc1ccc(-c2cc3cn([C@H]4C[C@H](O)[C@@H](CO)O4)c(=O)nc3o2)cc1 [CF1743] | ≥ 50 | 
